Tests used:
Vero cells = experiment: In vitro cytotoxicity assay on Vero cells; assay type: cell-based, monkeys; conditions: 100 μM, 24 h, 3000 Vero cells/well
How it was run: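 Vero cells, about 3000 per well at 90% confluency, were exposed to the test compound at 100 μM for 24 h at 37°C in a CO2 incubator. The percentage of metabolically active cells was compared with untreated control to give cytotoxicity. Three independent runs were done.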

female Wistar rats = experiment: Acute oral toxicity; assay type: in vivo; conditions: 100 mg/kg, observed 48 h for mortality
How it was run: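 Female Wistar rats were fasted overnight, then given the test compound orally as a single 100 mg/kg dose. Animals were watched for signs of morbidity […].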

SMILES | toxicity in vitro (Vero cells) | toxicity in vivo (female Wistar rats)
Cc1nc2ccccc2n1CC(=O)NNc1ccccc1 [MBPHYD, 2-(2-methyl-1H-benzimidazol-1-yl)-N′-phenylacetohydrazide] | non-toxic | non-toxic
Cc1nc2ccccc2n1CC(=O)NN [MBNHYD, 2-(2-methyl-1H-benzimidazol-1-yl) acetohydrazide] | non-toxic | non-toxic

From publication PMC9647759 (Pharmaceutical Chemistry Journal, 2022)
